Source: ChEMBL document CHEMBL4825685, “Structure activity relationship (SAR) study identifies a quinoxaline urea analog that modulates IKKβ phosphorylation for pancreatic cancer therapy” (Eur J Med Chem, 2021)
Calls of active or inactive are those of the source. No cut-off for these calls is given here.

Assays:
MIA PaCa-2 [1] = assay: Antitumor activity against human MIA PaCa-2 cells xenografted in Foxn1nu athymic nude mouse assessed as reduction in tumor volume at 15 mg/kg, ip administered every 3 days for 4 weeks by digital caliper method relative to control; format: functional; design: scale not given: the % may be the effect or the level left
Procedure, shortened: (§1)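 MiaPaCa2 cells (2.5 × 10⁶, mixed 2:1 with Matrigel) implanted subcutaneously in left flank; randomised 20 days later (n = 6/group). Gemcitabine 15 mg/kg i.p. every 72 h against vehicle (100 µl daily orally). Tumour volume measured every 3 days by caliper as 1/2 × length × width² (mm³); mice sacrificed after 27th treatment day and tumours weighed; unpaired Student's t-test.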

MIA PaCa-2 [2] = assay: Antitumor activity against human MIA PaCa-2 cells xenografted in Foxn1nu athymic nude mouse assessed as reduction in tumor weight at 15 mg/kg, ip administered every 3 days for 4 weeks […]; format: functional; design: scale not given: the % may be the effect or the level left; procedure, shortened: as §1
MIA PaCa-2 [3] = assay: Induction of apoptosis in human MIA PaCa-2 cells assessed as increase in caspase 3/7 activation at 10 uM incubated for 24 hrs by Caspase-Glo assay; format: functional, cell-based
Procedure, shortened: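 MiaPaCa2 cells (2.5 × 10⁴/well) attached overnight, then treated 24 h at 0.1% final DMSO. alamarBlue added at 21 h for 3 h and fluorescence read at 560/590. Caspase-Glo luminescence read 2 h later. Luminescence ×100/fluorescence normalized to DMSO average, n = 3.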

[4] = AUClast in CD1 mouse at 20 mg/kg, po measured up to 24 hrs measured by LC/MS-MS analysis; format: ADME, organism-based; design: route oral, dose 20 mg/kg, time <=24; conditions: in vivo
Procedure, shortened: (§2)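 Oral 20 mg/kg given in DMSO:PEG400:H2O 1:4:5. Mice killed at 0.083, 0.25, 0.5, 1, 2, 4, 8 and 24 h and plasma analysed by LC/MS/MS with a carbamazepine internal standard. Parameters derived by non-compartmental analysis.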

[5] = Cmax in CD1 mouse at 20 mg/kg, po measured up to 24 hrs measured by LC/MS-MS analysis; format: ADME, organism-based; design: route oral, dose 20 mg/kg, time <=24; conditions: in vivo; procedure, shortened: as §2
[6] = AUC (0 to infinity) in CD1 mouse at 20 mg/kg, po measured up to 24 hrs measured by LC/MS-MS analysis; format: ADME, organism-based; design: route oral, dose 20 mg/kg, time <=24; conditions: in vivo; procedure, shortened: as §2
[7] = target: T1, Inhibitor of nuclear factor kappa-B kinase subunit beta (Homo sapiens, UniProt O14920); assay: Inhibition of TNFalpha-induced IKKbeta mediated NF-kappaB activation in human Pancreatic cancer cells by luciferase reporter gene assay; design: species or system Pancreatic cancer cell
T1 sequence (O14920 whole entry): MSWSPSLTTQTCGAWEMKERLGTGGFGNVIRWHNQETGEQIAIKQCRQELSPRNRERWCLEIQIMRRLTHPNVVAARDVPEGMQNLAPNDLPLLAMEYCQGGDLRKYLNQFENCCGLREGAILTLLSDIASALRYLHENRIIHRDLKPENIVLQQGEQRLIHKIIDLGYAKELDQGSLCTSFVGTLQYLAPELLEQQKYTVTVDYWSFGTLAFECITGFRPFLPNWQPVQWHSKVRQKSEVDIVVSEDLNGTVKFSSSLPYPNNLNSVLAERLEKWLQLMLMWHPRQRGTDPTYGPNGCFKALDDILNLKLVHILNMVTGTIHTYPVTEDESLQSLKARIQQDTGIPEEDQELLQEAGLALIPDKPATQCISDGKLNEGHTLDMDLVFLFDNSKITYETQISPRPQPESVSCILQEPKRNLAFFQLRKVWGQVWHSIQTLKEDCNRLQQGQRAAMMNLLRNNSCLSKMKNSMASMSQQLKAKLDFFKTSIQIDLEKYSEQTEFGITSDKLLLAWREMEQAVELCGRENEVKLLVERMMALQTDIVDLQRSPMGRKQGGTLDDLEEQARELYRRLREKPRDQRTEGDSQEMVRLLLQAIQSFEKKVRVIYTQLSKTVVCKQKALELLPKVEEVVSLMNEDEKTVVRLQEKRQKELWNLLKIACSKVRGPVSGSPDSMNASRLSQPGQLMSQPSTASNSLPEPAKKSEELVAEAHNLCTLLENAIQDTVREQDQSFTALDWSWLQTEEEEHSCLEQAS

[8] = Tmax in CD1 mouse at 20 mg/kg, po measured up to 24 hrs measured by LC/MS-MS analysis; format: ADME, organism-based; conditions: in vivo; procedure, shortened: as §2
[9] = Half life in CD1 mouse at 20 mg/kg, po measured up to 24 hrs measured by LC/MS-MS analysis; format: ADME, organism-based; conditions: in vivo; procedure, shortened: as §2
[10] = Oral bioavailability in CD1 mouse at 20 mg/kg measured up to 24 hrs measured by LC/MS-MS analysis; format: ADME, organism-based; conditions: in vivo
Procedure, shortened: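 %F taken from oral (20 mg/kg, DMSO:PEG400:H2O 1:4:5) and intravenous (10 mg/kg, DMSO:PEG400:H2O 1:5:4) AUC0-∞. Plasma sampled from 0.083 to 24 h and quantified by LC/MS/MS with a carbamazepine internal standard. Non-compartmental analysis.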

[11] = MRT (0 to infinity) in CD1 mouse at 20 mg/kg, po measured up to 24 hrs measured by LC/MS-MS analysis; format: ADME, organism-based; conditions: in vivo; procedure, shortened: as §2
[12] = target: T2, Inhibitor of nuclear factor kappa-B kinase subunit beta (Homo sapiens) (UniProt O14920); assay: Inhibition of IKKbeta phosphorylation in human Pancreatic cancer cells at 5 uM by Western blot analysis; conditions: Pancreatic cancer cell, time hrs <=24, TDE = time-dependent effect
T2 sequence (whole entry): T1 sequence (O14920 whole entry)
Procedure, shortened: (§3)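 T3M4 cells treated at 0.5–5.0 µM for 6 h, or at 5 µM for 0.5–24 h. Lysates (40 µg protein) run on 4–20% SDS-PAGE and transferred to PVDF. Blots probed for p-IKKβ and IKKβ with β-actin loading control, chemiluminescent detection.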

[13] = Antiproliferative activity against human T3M4 cells assessed as growth inhibition after 72 hrs by PrestoBlue dye based fluorescence assay; format: functional
MIA PaCa-2 [14] = assay: Antitumor activity against human MIA PaCa-2 cells xenografted in Foxn1nu athymic nude mouse assessed as reduction in tumor weight at 40 mg/kg, po administered for 4 weeks […] relative to control; format: functional; design: scale not given: the % may be the effect or the level left
Procedure, shortened: (§4)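 MiaPaCa2 cells (2.5 × 10⁶, with Matrigel 2:1) implanted s.c. in the left flank. Mice randomized at day 20, n = 6 per group. Compound given orally once daily; gemcitabine 15 mg/kg i.p. every 72 h where combined; vehicle 100 µl orally. Tumors measured by caliper every 3 days (1/2 × L × W²). Tumors weighed after sacrifice after day 27. Unpaired t-test.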

[15] = Cmax in CD1 mouse at 10 mg/kg, iv measured up to 24 hrs measured by LC/MS-MS analysis; format: ADME, organism-based; design: route intravenous, dose 10 mg/kg, time <=24; conditions: in vivo
Procedure, shortened: (§5)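 Single intravenous 10 mg/kg dose in DMSO:PEG400:H2O 1:5:4. Mice killed at 0.083, 0.25, 0.5, 1, 2, 4, 8 and 24 h. Plasma levels measured by LC/MS/MS against a carbamazepine internal standard. Parameters derived by non-compartmental analysis.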

[16] = target: T2, Inhibitor of nuclear factor kappa-B kinase subunit beta (Homo sapiens); assay: Inhibition of IKKbeta phosphorylation in human Pancreatic cancer cells measured after 6 hr by Western blot analysis; conditions: Pancreatic cancer cell, dose 0.5-5 µM; procedure, shortened: as §3
[17] = MRT (0 to infinity) in CD1 mouse at 10 mg/kg, iv measured up to 24 hrs measured by LC/MS-MS analysis; format: ADME, organism-based; conditions: in vivo; procedure, shortened: as §5
MIA PaCa-2 [18] = assay: Antitumor activity against human MIA PaCa-2 cells xenografted in Foxn1nu athymic nude mouse assessed as reduction in proliferation index at 40 mg/kg, po administered for 4 weeks by Ki67 staining based assay; format: functional, organism-based
Procedure, shortened: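 Same xenograft and dosing design. Formalin-fixed paraffin sections (5 µm) stained with anti-Ki-67. Percentage of Ki-67-positive cells counted in 4 fields per tumor, n = 5. Unpaired t-test.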

MIA PaCa-2 [19] = assay: Antitumor activity against human MIA PaCa-2 cells xenografted in Foxn1nu athymic nude mouse assessed as reduction in tumor volume at 40 mg/kg, po administered for 4 weeks in combination gemcitabine by digital caliper method relative to control; format: functional; conditions: MIA PaCa-2, po, 672 h; procedure, shortened: as §4
MIA PaCa-2 [20] = assay: Antitumor activity against human MIA PaCa-2 cells xenografted in Foxn1nu athymic nude mouse assessed as reduction in tumor weight at 40 mg/kg, po administered for 4 weeks in combination gemcitabine […]; format: functional; conditions: MIA PaCa-2, po, 672 h; procedure, shortened: as §4
[21] = AUC (0 to infinity) in CD1 mouse at 10 mg/kg, iv measured up to 24 hrs measured by LC/MS-MS analysis; format: ADME, organism-based; design: route intravenous, dose 10 mg/kg, time <=24; conditions: in vivo; procedure, shortened: as §5
[22] = Volume of distribution at steady state in CD1 mouse at 10 mg/kg, iv measured up to 24 hrs measured by LC/MS-MS analysis; format: ADME, organism-based; conditions: in vivo, read-out: Vdss; procedure, shortened: as §5
MIA PaCa-2 [23] = assay: Anti-migration activity in human MIA PaCa-2 cells at 5 uM measured upto 48 hrs by microscopy based wound scratch method; format: functional, cell-based; conditions: time hrs <=48
MIA PaCa-2 [24] = assay: Antiproliferative activity against human MIA PaCa-2 cells assessed as growth inhibition after 72 hrs by PrestoBlue dye based fluorescence assay; format: functional
MIA PaCa-2 [25] = assay: Antitumor activity against human MIA PaCa-2 cells xenografted in Foxn1nu athymic nude mouse assessed as reduction in tumor volume at 40 mg/kg, po administered for 4 weeks by digital caliper method relative to control; format: functional; design: scale not given: the % may be the effect or the level left; procedure, shortened: as §4
MIA PaCa-2 [26] = assay: Induction of cell death in human MIA PaCa-2 cells measured after 24 hrs by fluorescent microscopy; format: functional, cell-based
Procedure, shortened: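 MiaPaCa2 cells treated with 5 and 10 µM for 24 h, then stained with calcein-AM plus ethidium homodimer-1 for 30 min. Live and dead cells imaged by fluorescence microscopy. Dead/total cell ratio computed, n = 3. Two-way ANOVA with Bonferroni test.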

[27] = AUClast in CD1 mouse at 10 mg/kg, iv measured up to 24 hrs measured by LC/MS-MS analysis; format: ADME, organism-based; design: route intravenous, dose 10 mg/kg, time <=24; conditions: in vivo; procedure, shortened: as §5
[28] = Half life in CD1 mouse at 10 mg/kg, iv measured up to 24 hrs measured by LC/MS-MS analysis; format: ADME, organism-based; conditions: in vivo; procedure, shortened: as §5
Mus musculus = assay: In vivo inhibition of IKKbeta in Foxn1nu athymic nude mouse xenografted with human MIA PaCa-2 cells assessed as reduction in p-IKKbeta level at 40 mg/kg, po administered for 4 weeks by immunohistochemistry analysis; format: functional, organism-based
Procedure, shortened: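 Same xenograft tissue. Paraffin sections antigen-retrieved in citrate pH 6.0 and stained with p-IKKβ antibody overnight at 4 °C, then HRP secondary. Histoscore (0–15) = proportion score × intensity score (0–3), n = 5. Unpaired t-test.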

Nc1ccn([C@@H]2O[C@H](CO)[C@@H](O)C2(F)F)c(=O)n1 [GEMCITABINE]
Activity (MIA PaCa-2 [1]): 45% | Activity (MIA PaCa-2 [2]): 45%

Cn1cc(-c2cnc3ccc(NC(=O)Nc4cccc(C(F)(F)F)c4)cc3n2)cn1
Activity (MIA PaCa-2 [3]): inactive

Cn1cc(-c2cnc3ccc(NC(=O)Nc4ccc(F)c(OC(F)(F)F)c4)cc3n2)cn1
Activity (MIA PaCa-2 [3]): inactive

O=C(Nc1ccc(Br)cc1)Nc1ccc2nc(-c3ccco3)c(-c3ccco3)nc2c1
AUC(0-t) at 24 h [4]: 1630 ng·h/mL | Cmax [5]: 300 ng/mL | Activity (MIA PaCa-2 [3]): inactive | AUC(0-inf) [6]: 1860 ng·h/mL | IC50 [7]: 8.4 µM | Tmax [8]: 2.5 h | half-life [9]: 2 h | bioavailability [10]: 3.1% | MRT inf [11]: 5.2 h

Cn1cc(-c2cnc3ccc(NC(=O)Nc4ccc(F)c(Cl)c4)cc3n2)cn1
Activity (MIA PaCa-2 [3]): inactive

Cn1cc(-c2cnc3ccc(NC(=O)Nc4cccc(OC(F)(F)F)c4)cc3n2)cn1
Activity (MIA PaCa-2 [3]): inactive

Cn1cc(-c2cnc3ccc(NC(=O)Nc4cccc(C(F)(F)F)c4F)cc3n2)cn1
inhibition [12]: Tde | GI50 [13]: 1.7 µM | AUC(0-t) at 24 h [4]: 7990 ng·h/mL | Activity (MIA PaCa-2 [14]): 75% | Cmax [5]: 700 ng/mL | Cmax [15]: 5980 ng/mL | inhibition [16]: Dose-Dependent Effect | MRT inf [17]: 4.5 h | Activity (MIA PaCa-2 [18]): Active | Activity (MIA PaCa-2 [3]): Active | inhibition in vivo at 40 mg/kg (MIA PaCa-2 [19]): > 90% | AUC(0-inf) [6]: 8010 ng·h/mL | IC50 [7]: 3.3 µM | inhibition in vivo at 40 mg/kg (MIA PaCa-2 [20]): > 90% | AUC(0-inf) [21]: 22800 ng·h/mL | Vd [22]: 2 L/kg | Activity (MIA PaCa-2 [23]): Active | Tmax [8]: 6 h | GI50 (MIA PaCa-2 [24]): 2.8 µM | half-life [9]: 2.5 h | Activity (MIA PaCa-2 [25]): 75% | bioavailability [10]: 17.6% | Activity (MIA PaCa-2 [26]): Dose-Dependent Effect | MRT inf [11]: 6.3 h | AUC(0-t) at 24 h [27]: 20300 ng·h/mL | half-life [28]: 2.7 h | Activity (Mus musculus): Active

Cc1ccc2nc(NCCN)c3ncc(C)n3c2c1
Activity (MIA PaCa-2 [3]): inactive

Cc1cc(NC(=O)Nc2ccc3ncc(-c4cnn(C)c4)nc3c2)ccc1F
Activity (MIA PaCa-2 [3]): inactive
